Active and inactive are the calls of the source.
Tests used:
[1] = Toxicity in ip dosed BDF1 mouse; format: organism-based; settings: in vivo
In short: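 Acute toxicity in female BDF1 mice, reported as LD50 in mg/kg and mmol/kg.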

Ehrlich [2] = assay: Antitumor activity against mouse EAC allografted in BDF1 mouse assessed as cure from tumor at < LD50 administered as ip after 180 days; format: functional, organism-based
In short: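 Mice bearing Ehrlich ascites carcinoma were treated with ester. Cure was defined as survival to 180 days.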

Ehrlich [3] = assay: Antitumor activity against mouse EAC allografted in BDF1 mouse assessed as inhibition of tumor growth < LD50 administered as ip; format: functional
L1210 = assay: Antitumor activity against mouse L1210 cells allografted in immune competent BDF1 mouse assessed as increase of host survival at < LD50 administered as ip after 60 days; format: functional
[4] = Toxicity in mouse L1210 cells allografted immunosuppressed BDF1 mouse assessed as mortality dosed intraperitoneally <LD50 after 60 days; format: organism-based; settings: in vivo, ip, read-out: Activity

CC(=O)OCC(=O)CF
LD50 [1]: 220 µmol/kg

O=C(CCl)COC(=O)c1ccc([N+](=O)[O-])cc1
LD50 [1]: 660 µmol/kg | Activity (Ehrlich [2]): Active

O=C(OCC(O)CF)c1ccccc1 (stereo not given)
LD50 [1]: 230 µmol/kg

CC(=O)OCC(=O)CCl
LD50 [1]: 470 µmol/kg

CC(=O)OCC(CCl)OC(C)=O (stereo not given)
LD50 [1]: 1740 µmol/kg

COC(CO)(CF)OC
LD50 [1]: 200 µmol/kg

OCC(O)CCl (stereo not given)
LD50 [1]: 1800 µmol/kg

O=C(CBr)COC(=O)c1ccccc1
LD50 [1]: 120 µmol/kg

OCC(O)CF (stereo not given)
LD50 [1]: 210 µmol/kg

O=C(CF)COC(=O)c1ccccc1
LD50 [1]: 180 µmol/kg | TGI (Ehrlich [3]): Active

O=C(OCC(O)CCl)c1ccccc1 (stereo not given)
LD50 [1]: 2100 µmol/kg

O=C(CCl)COC(=O)c1cc([N+](=O)[O-])cc([N+](=O)[O-])c1
LD50 [1]: 880 µmol/kg

O=C(CO)CF
LD50 [1]: 220 µmol/kg

O=C(CF)COP(=O)(O)O
LD50 [1]: 150 µmol/kg | TGI (Ehrlich [3]): Active

COC(CF)(COC(=O)c1ccccc1)OC
LD50 [1]: 230 µmol/kg

CC(=O)OCC(CF)OC(C)=O (stereo not given)
LD50 [1]: 220 µmol/kg

C1CCC(NC2CCCCC2)CC1.O=P(O)(O)OCC(O)CF
LD50 [1]: 300 µmol/kg

O=C(CCl)COP(=O)(O)O
LD50 [1]: 360 µmol/kg

O=C(CCl)COC(=O)c1ccccc1
Survival (L1210): 85% | mortality at 1440 h [4]: 85% | LD50 [1]: 330 µmol/kg | Activity (Ehrlich [2]): Active

C1CCC(NC2CCCCC2)CC1.O=P(O)(O)OCC(O)CCl
LD50 [1]: 2100 µmol/kg

OCC(O)CBr (stereo not given)
LD50 [1]: 1370 µmol/kg

O=C(OCC(O)CBr)c1ccccc1 (stereo not given)
LD50 [1]: 1370 µmol/kg

CC(=O)COC(=O)c1ccccc1
LD50 [1]: 7860 µmol/kg

O=C(CF)COC(=O)c1ccc([N+](=O)[O-])cc1
LD50 [1]: 370 µmol/kg

Reference: ChEMBL document CHEMBL3272073, “3-Fluoro-1-hydroxypropan-2-one (fluorohydroxyacetone) and some esters. Syntheses and effects in BDF mice” (J Med Chem, 1977)
